Experimental findings from ChEMBL document CHEMBL3228031, “Prodrugs of 9-(beta-D-arabinofuranosyl)adenine 2. Synthesis and evaluation of a number of 2',3'- and 3',5'-di-O-acyl derivatives” (J Med Chem, 1979) are described below.

Series [1] has as its system Human alphaherpesvirus 2. The experiment in a line: Antiviral activity against Herpes simplex virus 2 Magill infected in guinea pig assessed as prevention of inflammation at 10% compound concentration treated intravaginally bid for 4 days measured on day 16 post-infection. It counts as functional, organism-based. Summed up: (§1)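 Animals were infected intravaginally with 1 × 10^2.82 PFU in 0.1 mL. Drug ointments were given intravaginally starting 4 h postinfection, then twice daily for 4 days, filling the vagina. Clinical signs were scored as animals positive/infected. Cure meant no symptoms, or symptoms healed by day 16 postinfection; it was reported as cured/infected.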

For series [2], the system named is Human alphaherpesvirus 2. The experiment in a line: Antiviral activity against Herpes simplex virus 2 Magill infected in guinea pig assessed as prevention of death at 10% compound concentration treated intravaginally bid for 4 days measured on day 16 post-infection. It counts as functional, organism-based. Summed up:
as §1

Series [3] concerns Human alphaherpesvirus 2. The experiment in a line: Antiviral activity against Herpes simplex virus 2 Magill infected in guinea pig assessed as prevention of vesiculation of labia and vulva at 10% compound concentration treated intravaginally bid for 4 days measured on day 16 post-infection. Format: functional, organism-based. Summed up: as §1
Series [4] concerns Human alphaherpesvirus 2. The experiment in a line: Antiviral activity against Herpes simplex virus 2 Magill infected in guinea pig assessed as prevention of vaginal discharge at 10% compound concentration treated intravaginally bid for 4 days measured on day 16 post-infection. Format: functional, organism-based. Summed up:
as §1

Series [5] concerns Human alphaherpesvirus 2. The experiment in a line: Antiviral activity against Herpes simplex virus 2 Magill infected in guinea pig assessed as prevention of paralysis at 10% compound concentration treated intravaginally bid for 4 days measured on day 16 post-infection. Format: functional, organism-based. Summed up: as §1
Series [6] deals with Human alphaherpesvirus 2. The experiment in a line: Antiviral activity against Herpes simplex virus 2 Magill infected in guinea pig assessed as cured animal at 10% compound concentration treated intravaginally bid for 4 days measured on day 16 post-infection. It counts as functional, organism-based. Summed up: as §1
In series [7] the test system is Human alphaherpesvirus 1. The experiment in a line: Antiviral activity against Herpes simplex virus 1 assessed as plaque reduction at 0.18 x 10^-5 M by cell-based assay relative to control. Format: functional. Summed up:
(§2)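 HSV-1 plaque-reduction assay by the Hsiung–Melnick procedure. Challenge was 125-300 plaque-forming units. An ara-A control was run alongside each sample at the same molar concentration with an identical virus challenge. Data were confirmed by duplicate assay (±10%).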

Series [8] has as its system Human alphaherpesvirus 1. The experiment in a line: Antiviral activity against Herpes simplex virus 1 assessed as plaque reduction at 1.75 x 10^-5 M by cell-based assay relative to vidarabine. Format: functional. In a few lines: as §2
Series [9] deals with T1, Adenosine deaminase (Bos taurus, UniProt P56658).
T1 sequence (P56658 whole entry): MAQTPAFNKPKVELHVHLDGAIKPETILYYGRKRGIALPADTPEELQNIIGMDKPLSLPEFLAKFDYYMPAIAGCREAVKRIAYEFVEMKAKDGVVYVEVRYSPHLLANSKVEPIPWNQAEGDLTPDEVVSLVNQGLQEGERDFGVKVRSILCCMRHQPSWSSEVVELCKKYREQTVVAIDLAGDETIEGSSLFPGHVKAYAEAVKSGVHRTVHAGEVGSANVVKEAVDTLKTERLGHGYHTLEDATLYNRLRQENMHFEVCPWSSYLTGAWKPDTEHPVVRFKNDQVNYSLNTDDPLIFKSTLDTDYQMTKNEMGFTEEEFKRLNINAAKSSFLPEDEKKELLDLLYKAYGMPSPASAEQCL
The experiment in a line: Activity of calf mucosal adenosine deaminase assessed as enzyme-mediated drug metabolism by liquid chromatographic analysis. Format: ADME. To be noted: cattle. In a few lines: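 Drug exposed to the deaminase, with enzyme level also raised 10- and 100-fold. Reaction mixtures analysed by reverse-phase C18 LC (aqueous acetonitrile eluent, 254-nm UV detection) for unchanged substrate.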

A short description of series [10]: Aqueous solubility of the compound at pH 7. It counts as physicochemical.
The test system of series [11] is Human alphaherpesvirus 1. The experiment in a line: Antiviral activity against Herpes simplex virus 1 assessed as plaque reduction at 0.18 x 10^-5 M by cell-based assay relative to vidarabine. It counts as functional. Summed up:
as §2

The subject of series [12] is Human alphaherpesvirus 1. The experiment in a line: Antiviral activity against Herpes simplex virus 1 assessed as plaque reduction at 1.75 x 10^-5 M by cell-based assay relative to control. Format: functional. In a few lines: as §2
Series [13] relates to Human alphaherpesvirus 1. The experiment in a line: Antiviral activity against Herpes simplex virus 1 assessed as plaque reduction at 0.54 x 10^-5 M by cell-based assay relative to vidarabine. Format: functional. Summed up: as §2
Series [14] relates to Human alphaherpesvirus 1. The experiment in a line: Antiviral activity against Herpes simplex virus 1 assessed as plaque reduction at 5.47 x 10^-5 M by cell-based assay relative to vidarabine. It counts as functional. In a few lines: as §2
Series [15] deals with Human alphaherpesvirus 1. The experiment in a line: Antiviral activity against Herpes simplex virus 1 assessed as plaque reduction at 0.17 x 10^-5 M by cell-based assay relative to control. Format: functional. In a few lines:
as §2

Series [16] has as its system Human alphaherpesvirus 1. The experiment in a line: Antiviral activity against Herpes simplex virus 1 assessed as plaque reduction at 1.71 x 10^-5 M by cell-based assay relative to vidarabine. It counts as functional. In a few lines:
as §2

Series [17] has as its system Human alphaherpesvirus 1. The experiment in a line: Antiviral activity against Herpes simplex virus 1 assessed as plaque reduction at 0.17 x 10^-5 M by cell-based assay relative to vidarabine. Format: functional. Summed up: as §2
The test system of series [18] is Human alphaherpesvirus 1. The experiment in a line: Antiviral activity against Herpes simplex virus 1 assessed as plaque reduction at 1.76 x 10^-5 M by cell-based assay relative to control. Format: functional. Summed up: as §2
Series [19] relates to Human alphaherpesvirus 1. The experiment in a line: Antiviral activity against Herpes simplex virus 1 assessed as plaque reduction at 1.76 x 10^-5 M by cell-based assay relative to vidarabine. Format: functional. In a few lines: as §2
The test system of series [20] is Human alphaherpesvirus 1. The experiment in a line: Antiviral activity against Herpes simplex virus 1 assessed as plaque reduction at 1.67 x 10^-5 M by cell-based assay relative to control. It counts as functional. Summed up:
as §2

The test system of series [21] is Human alphaherpesvirus 1. The experiment in a line: Antiviral activity against Herpes simplex virus 1 assessed as plaque reduction at 1.67 x 10^-5 M by cell-based assay relative to vidarabine. It counts as functional. Summed up:
as §2

Values after ≈ are worked out from the molar mass of the structure shown. Active and inactive are the calls of the source. The calls are words filed in the database; no cut-off is given here.

For `Nc1ncnc2c1ncn2[C@@H]1O[C@H](COP(=O)(O)O)[C@@H](O)[C@@H]1O`, the outcome in series [1], in series [2], in series [3], in series [4], in series [5] and in [6] was Active.

Regarding `CC(C)C(=O)O[C@H]1[C@H](O)[C@H](n2cnc3c(N)ncnc32)O[C@@H]1CO`, the values for the inhibition at 1.8 µM in [7] and in series [11] were 26% and 60%, respectively. The inhibition (in general, the relative decrease from the control value, in per cent) at 17.5 µM is 90% in series [8] and 99% in series [12]. In series [9], the Stability entry was “Unstable”. Also, the solubility (as a rule, the concentration that dissolves in the medium under given conditions) in series [10] (buffer) is on record as “soluble”.

Take `CC(=O)OC[C@H]1O[C@@H](n2cnc3c(N)ncnc32)[C@@H](O)[C@@H]1OC(C)=O`: in series [13], the inhibition at 5.4 µM amounted to 79%. Besides, the inhibition at 17.5 µM in series [8] was found to be 87%; in [12] it was 81%. The Stability result in series [9] was “Stable”. In addition, the solubility in series [10] (aqueous, read-out: solubility) is 4700 µg/mL (≈ 13.4 mM).

Take `Nc1ncnc2c1ncn2[C@@H]1O[C@H](CO)[C@@H](OC(=O)c2ccccc2)[C@@H]1OC(=O)c1ccccc1`: the Stability result in series [9] is on record as “Stable”. In addition, the solubility in series [10] (aqueous, read-out: solubility) is under 10 µg/mL. Besides, the inhibition at 54.7 µM in series [14] was 100%.

For the molecule `CC(=O)O[C@H]1[C@H](O)[C@H](n2cnc3c(N)ncnc32)O[C@@H]1CO`, the inhibition at 1.7 µM stood at 9% in series [15] and 36% in series [17]. Also, the inhibition at 17.1 µM in [16] was found to be 87%. In addition, the Stability result in [9] is listed as “Unstable”. In addition, the solubility entry in series [10] (buffer) is reported as “soluble”.

In the case of `CCC(=O)O[C@H]1[C@H](O)[C@H](n2cnc3c(N)ncnc32)O[C@@H]1CO`, the inhibition at 1.8 µM is 5% in series [7] and 36% in series [11]. Besides, the inhibition at 17.6 µM in series [18] was 80%; in series [19] it was 87%. The Stability result in series [9] is given as “Unstable”. The solubility result in series [10] (buffer) is given as “soluble”.

`CC(C)(C)C(=O)OC[C@H]1O[C@@H](n2cnc3c(N)ncnc32)[C@@H](O)[C@@H]1OC(=O)C(C)(C)C`: the inhibition at 16.7 µM in series [20] is 0%; in [21] it was 100%. In addition, the Stability result in series [9] is reported as “Stable”. Moreover, in series [10] (aqueous, read-out: solubility), the solubility was under 10 µg/mL.
